OX1R antag-1: antagonists of human orexin 1 receptor (OX1R). Orexin/Hypocretin receptor type 1 (Homo sapiens), O43613. OX1R-expressing cells, FRET antagonist read-out. 330,000 compounds, 1.8% hits. inhibition, % at 6.6 µM; in the data active = inhibition mostly above about 38%, no sharp cut-off; inactive = mostly below about 40%
CHO parental Ca: ATP-evoked calcium signal inhibitors, parental CHO, primary screen, counter-screen for OX1R antagonist project, cell-based, fluorescence, Fluo-8 calcium dye. parental CHO-K1, ATP-induced calcium, Fluo-8 fluorescence. inhibition, % at 5.6 µM. 330,000 compounds, 0.63% hits. AID 463079, 2010;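 active = inhibition above that plate's mean sample inhibition plus 3 SD, cut at about 26% in these data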
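Material – parental CHO cells · Reagent – ATP stimulus · Compound – single nominal dose of 5.6 µM per compound · Detection – Fluo-8 fluorescence · Read-out basis – percent inhibition of calcium signal · Controls – ATP-challenged DMSO wells low, unchallenged DMSO wells high · Repeats – no replicates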
TAAR1 antagonist: human TAAR1 antagonists, primary screen, Fluo-8 calcium fluorescence, CHO RD-HGA16 cells. Trace amine-associated receptor 1 (Homo sapiens), Q96RJ0. antagonist. inhibition, % at 3 µM. 360,000 compounds, 1.5% hits. AID 624466, 2012;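 active = inhibition above a per-plate cutoff, the mean inhibition of test compounds on that plate plus 3 SD, cut at about 49% in these data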
Target sequence (Q96RJ0 whole entry, looked up): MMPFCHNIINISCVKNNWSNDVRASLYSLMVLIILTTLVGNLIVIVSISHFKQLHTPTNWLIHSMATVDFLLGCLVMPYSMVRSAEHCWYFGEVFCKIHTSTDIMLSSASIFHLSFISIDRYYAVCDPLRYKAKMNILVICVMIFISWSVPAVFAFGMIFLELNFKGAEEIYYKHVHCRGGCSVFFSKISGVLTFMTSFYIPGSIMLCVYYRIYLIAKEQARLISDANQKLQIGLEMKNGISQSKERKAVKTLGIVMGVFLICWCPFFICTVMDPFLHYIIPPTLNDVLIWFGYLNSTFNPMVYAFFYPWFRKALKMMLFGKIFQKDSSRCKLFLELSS
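Test system: CHO RD-HGA16 cells bearing hTAAR1 | Reagent: β-PEA, EC80 | Compound dosing: 3 µM, single point | Schedule: Dye loading 75 min at 37 °C, then 30 min room temperature | Signal: Calcium fluorescence with Fluo-8 | Evaluation: Percent inhibition of PEA-evoked calcium signal, max/basal emission ratio | Control set: DMSO-only wells and EC80 β-PEA-stimulated wells | Repeats: Singlicate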
OX1R antag-2: OX1R (HCRTR1) antagonists, primary screen, fluorescence, CHO/OX1R cells, Fluo-8 calcium, orexin A; 330,000 compounds, 0.43% hits; inhibition, % at 5 µM; AID 434989, 2010; Fluo-8 calcium fluorescence; Orexin/Hypocretin receptor type 1 (Homo sapiens), O43613;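 active = inhibition above its plate's threshold, mean inhibition of all tested compounds on the plate plus 3 SD, cut at about 37% in these data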
TAAR1 agonist: human TAAR1 agonists, primary screen, Fluo-8 calcium fluorescence, CHO RD-HGA16 cells; activation, % at 3 µM; Trace amine-associated receptor 1 (Homo sapiens), Q96RJ0; AID 624467, 2012; vehicle wells 0%, saturating PEA agonist 100%; 360,000 compounds, 0.99% hits;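 active = activation above the mean activation of all test compounds in the run plus 3 SD, cut at about 38% in these data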
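System: CHO-derived RD-HGA16 cells with stable Gα16 and human TAAR1 / Times: 17-24 h plating, Fluo-8 75 min 37 °C, 30 min RT / Technique: calcium-sensitive Fluo-8 signal, excitation 470-495, emission 515-575 nm / Measure: % activation relative to PEA EC100 response / Benchmarks: DMSO and PEA EC100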
NTR1 ag: agonists of human NTR1, primary screen, imaging, U2OS cells, beta-arrestin-GFP, high content; Neurotensin receptor type 1 (Homo sapiens), P30989; NTR1-U2OS beta-arrestin-GFP spot imaging, agonist mode; activation, % at 20 µM; 330,000 compounds, 0.17% hits;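 active = activation at or above 40% of the spot to cytoplasm intensity ratio, with at least 20 cells analyzed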
Target sequence (P30989 whole entry, looked up): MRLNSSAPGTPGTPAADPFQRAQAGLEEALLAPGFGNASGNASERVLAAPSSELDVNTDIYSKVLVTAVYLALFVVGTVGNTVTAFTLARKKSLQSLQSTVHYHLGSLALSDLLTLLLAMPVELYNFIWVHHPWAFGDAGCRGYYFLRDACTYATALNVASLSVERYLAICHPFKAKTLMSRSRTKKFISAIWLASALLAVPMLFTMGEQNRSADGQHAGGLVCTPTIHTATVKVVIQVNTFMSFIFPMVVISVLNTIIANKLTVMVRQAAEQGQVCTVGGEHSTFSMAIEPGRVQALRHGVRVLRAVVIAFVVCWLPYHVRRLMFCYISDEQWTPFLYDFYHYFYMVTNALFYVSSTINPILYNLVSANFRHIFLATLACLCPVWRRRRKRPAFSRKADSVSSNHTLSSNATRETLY
TAAR1 ag conf: human TAAR1 agonists, retest of hits, confirmation, Fluo-8 calcium fluorescence, CHO RD-HGA16 cells. shares compounds with TAAR1 agonist. scaled: DMSO 0%, maximal phenethylamine 100%. activation, % at 3 µM. 2,400 compounds, 82% hits;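 active = activation above a cutoff set at the run's mean compound activation plus 3 SD, cut at about 39% in these data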
Ga16 nonsel ag: nonselective calcium mobilization agonists, CHO-Ga16 cells, counter-screen for hTAAR1 agonist project, cell-based, fluorescence, CHO-Ga16 parental line | shares compounds with TAAR1 agonist | Fluo-8 calcium fluorescence; normalized to maximal ATP response, DMSO zero | activation, % at 3 µM | 2,400 compounds, 50% hits;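 active = activation above the run cutoff, the mean activation over all tested wells plus 3 SD, cut at about 12% in these data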
TAAR1 desens: TAAR1 desensitization by agonist hits, confirmation, counter-screen for TAAR1 agonist project, cell-based, fluorescence, tachyphylaxis; shares compounds with TAAR1 agonist; CHO RD-HGA16 hTAAR1, Fluo-8 calcium, beta-PEA response inhibition; inhibition, % at 3 µM; 2,400 compounds, 46% hits; AID 651951, 2012;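 active = inhibition above the run cutoff, the mean inhibition of all test compounds plus 3 SD, cut at about 49% in these data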;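 also: beta-PEA stimulus applied at its EC80; loss of beta-PEA calcium signal after compound pretreatment read as receptor desensitization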
Ga16 antag count: inhibition of ATP-evoked calcium response in CHO-Ga16 cells, counter-screen for TAAR1 agonist project, cell-based, fluorescence; inhibition, % at 3 µM; AID 651952, 2012; CHO-Ga16 ATP-induced calcium, Fluo-8 fluorescence; shares compounds with TAAR1 agonist; 2,400 compounds, 39% hits;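 active = inhibition above the plate's mean compound inhibition plus 3 SD, computed per plate, cut at about 22% in these data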
Large screens that a line does not name were inactive (follow-up assays come after a bar, where shown). A selection: hits, their analogues and other compounds. The true share with any hit is near 4%.

CC(=O)N1N=C(c2cccc([N+](=O)[O-])c2)OC1(C)c1cccs1 (stereo unspecified)	TAAR1 antagonist 53.9, TAAR1 agonist 57.8 | TAAR1 ag conf inactive | Ga16 nonsel ag inactive | TAAR1 desens inactive | Ga16 antag count inactive
CCc1nc2ccc(C(=O)NCc3cccs3)cn2c1N(CC)CCN(C)C	none (no result: OX1R antag-1, CHO parental Ca, OX1R antag-2, NTR1 ag)
COc1cc(-c2nc3ccc(C)cn3c2NCc2ccccc2)ccc1-c1cccc(Cl)c1	none
Cn1c(CSCc2ccccc2)nnc1SCC(=O)Nc1nccs1	none
O=C(CN1CCC(c2nc3ccccc3s2)CC1)N1CCCCC1	none
COc1ccc(C(=O)NCC2CCN(C(=O)C(=O)c3cccs3)CC2)cc1	none (no result: OX1R antag-1, CHO parental Ca, OX1R antag-2, NTR1 ag)
CN(CCc1ccccc1)C(=O)CC1C(=O)NCCN1Cc1ccccn1 (stereo unspecified)	TAAR1 agonist 63 (no result: OX1R antag-1, CHO parental Ca, OX1R antag-2, NTR1 ag) | TAAR1 ag conf 71 | Ga16 nonsel ag inactive | TAAR1 desens 60 | Ga16 antag count inactive
Cc1cccc(OCCn2nc(C(=O)O)c3ccccc3c2=O)c1	none
CCCCCCSc1ccc(-c2nc3ccccn3c2NCCCC)cc1	none
CCCOc1ccc(C(=O)Nc2ccc(S(=O)(=O)N3C[C@@H]4C[C@@H](C3)c3cccc(=O)n3C4)cc2)cc1	none
Cc1ccc2c(c1)c(C1=c3ccccc3=NC1=O)c(O)n2C	TAAR1 agonist 63 | TAAR1 ag conf 39 | Ga16 nonsel ag 16 | TAAR1 desens inactive | Ga16 antag count 25
O=C1c2ccccc2C(=O)c2c1ccc1c(=O)n(-c3ccccc3)[nH]c21	none
COC(=O)c1ccc(CNCC(O)COc2ccc(-c3ccccc3)cc2)cc1 (stereo unspecified)	TAAR1 agonist 56 | TAAR1 ag conf inactive | Ga16 nonsel ag 22 | TAAR1 desens inactive | Ga16 antag count 30
Nc1nc(Nc2ccc(Cl)cc2)nc2ccccc12	TAAR1 antagonist 72, TAAR1 agonist 65 | TAAR1 ag conf 84 | Ga16 nonsel ag inactive | TAAR1 desens 70 | Ga16 antag count inactive
O=C(NC1CCCCC1)C1CCCN1C(=O)Nc1ccccc1 (stereo unspecified)	none
COc1ccc(CSCC(=O)N/N=C/c2ccc(OCC(=O)NCc3ccco3)cc2)cc1	none
CCOC(=O)c1cc(C)n(CCc2ccccc2)c1C	TAAR1 agonist 50.5 | TAAR1 ag conf 64.1 | Ga16 nonsel ag inactive | TAAR1 desens inactive | Ga16 antag count inactive
O=C(Cn1cnc([N+](=O)[O-])c1)NCCc1ccccc1	none (no result: TAAR1 antagonist, TAAR1 agonist) | Ga16 nonsel ag inactive | Ga16 antag count inactive
CC(C)=N/N=C(\N)SCc1ccccc1	none (no result: TAAR1 antagonist, TAAR1 agonist) | Ga16 nonsel ag inactive | Ga16 antag count inactive
Cc1c(C(=O)NCc2ccccc2C(F)(F)F)sc(=O)n1Cc1ccc(S(=O)(=O)N(C)C)cc1	none (no result: OX1R antag-1, CHO parental Ca, OX1R antag-2, NTR1 ag)
Cc1nn(-c2ccccc2)c(C)c1/C=N/n1c(-c2ccncc2)n[nH]c1=S	TAAR1 agonist 46.8 | TAAR1 ag conf 92.9 | Ga16 nonsel ag 17.6 | TAAR1 desens inactive | Ga16 antag count inactive
CC1(C)O[C@@H]2[C@H](O1)[C@@H](COS(=O)(=O)O)O[C@H]2n1cc(Br)c(=O)[nH]c1=O	none
O=[N+]([O-])c1ccccc1NC(=S)N/N=C/c1ccc(O)c(O)c1	TAAR1 agonist 52.0 | TAAR1 ag conf 83.8 | Ga16 nonsel ag inactive | TAAR1 desens 56.4 | Ga16 antag count inactive
COc1ccc(CNCCC(c2ccccc2)c2ccc3c(c2)OCO3)cc1 (stereo unspecified)	TAAR1 agonist 59.5 | TAAR1 ag conf 57.6 | Ga16 nonsel ag 30.3 | TAAR1 desens 61.7 | Ga16 antag count 36.8
Cc1ccccc1OCc1n(CC(=O)OC2CC(C)CCC2C(C)C)c2ccccc2[n+]1C (stereo unspecified)	CHO parental Ca 33, OX1R antag-2 46, TAAR1 agonist 47 | TAAR1 ag conf 87 | Ga16 nonsel ag 23 | TAAR1 desens 87 | Ga16 antag count 48
O=C(CSc1nnc(NC(=O)C2CC2)s1)Nc1ccccc1Cl	none
Cc1cc(Nc2ccc(Cl)cc2)nc(NCc2ccccc2)n1	TAAR1 agonist 55 | TAAR1 ag conf 81 | Ga16 nonsel ag 35 | TAAR1 desens 53 | Ga16 antag count 29
COC(=O)C(/C=N/OCc1ccc([N+](=O)[O-])cc1)NC(=O)c1cccc(Cl)c1 (stereo unspecified)	TAAR1 antagonist 88, TAAR1 agonist 95 | TAAR1 ag conf 94 | Ga16 nonsel ag 51 | TAAR1 desens 78 | Ga16 antag count 41
CN1CCC(=C(c2ccccc2)c2ccc(Br)cc2)CC1	TAAR1 agonist 54 | TAAR1 ag conf 63 | Ga16 nonsel ag 34 | TAAR1 desens inactive | Ga16 antag count inactive
COc1ccc(CC(=O)OCC(=O)Nc2ccc(Cl)c(S(=O)(=O)N(C)C)c2)cc1	none
O=C(Nc1ccnn1C1CCN(Cc2cc3ccccc3[nH]2)CC1)C1CCOC1 (stereo unspecified)	TAAR1 antagonist 82.6, TAAR1 agonist 57.5 | TAAR1 ag conf inactive | Ga16 nonsel ag 23.3 | TAAR1 desens 63.0 | Ga16 antag count 66.1
CCN(CC(=O)NCc1ccc(Cl)cc1)C(=O)CN1C(=O)NC(C)(c2ccccc2)C1=O (stereo unspecified)	none
COc1ccc(/C=N/NC(=O)c2ccncc2)cc1Cn1nc([N+](=O)[O-])c(Br)c1C	none
CCOc1ccc(NC(=O)N2CCC(c3ccc(C)cc3)C2)cc1 (stereo unspecified)	TAAR1 agonist 51.0 | TAAR1 ag conf inactive | Ga16 nonsel ag inactive | TAAR1 desens inactive | Ga16 antag count inactive
Cc1cc(C)nc(OC(C(=O)O)C(OCCc2ccccc2)(c2ccccc2)c2ccccc2)n1 (stereo unspecified)	TAAR1 agonist 99 | TAAR1 ag conf 126 | Ga16 nonsel ag 85 | TAAR1 desens inactive | Ga16 antag count inactive
